Results: ChEMBL document CHEMBL1777776, “Identification of 2-mercaptohexanoic acids as dual inhibitors of 5-lipoxygenase and microsomal prostaglandin E₂ synthase-1” (Bioorg Med Chem, 2011)
Active and inactive are the calls of the source. The calls are words filed in the database; no cut-off is given here.

Experiments:
[1] = target: T1, Polyunsaturated fatty acid 5-lipoxygenase (Homo sapiens) (UniProt P09917); test: Inhibition of human recombinant 5-lipoxygenase expressed in Escherichia coli BL21 assessed as enzyme product formation measured after washout
T1 sequence (whole entry): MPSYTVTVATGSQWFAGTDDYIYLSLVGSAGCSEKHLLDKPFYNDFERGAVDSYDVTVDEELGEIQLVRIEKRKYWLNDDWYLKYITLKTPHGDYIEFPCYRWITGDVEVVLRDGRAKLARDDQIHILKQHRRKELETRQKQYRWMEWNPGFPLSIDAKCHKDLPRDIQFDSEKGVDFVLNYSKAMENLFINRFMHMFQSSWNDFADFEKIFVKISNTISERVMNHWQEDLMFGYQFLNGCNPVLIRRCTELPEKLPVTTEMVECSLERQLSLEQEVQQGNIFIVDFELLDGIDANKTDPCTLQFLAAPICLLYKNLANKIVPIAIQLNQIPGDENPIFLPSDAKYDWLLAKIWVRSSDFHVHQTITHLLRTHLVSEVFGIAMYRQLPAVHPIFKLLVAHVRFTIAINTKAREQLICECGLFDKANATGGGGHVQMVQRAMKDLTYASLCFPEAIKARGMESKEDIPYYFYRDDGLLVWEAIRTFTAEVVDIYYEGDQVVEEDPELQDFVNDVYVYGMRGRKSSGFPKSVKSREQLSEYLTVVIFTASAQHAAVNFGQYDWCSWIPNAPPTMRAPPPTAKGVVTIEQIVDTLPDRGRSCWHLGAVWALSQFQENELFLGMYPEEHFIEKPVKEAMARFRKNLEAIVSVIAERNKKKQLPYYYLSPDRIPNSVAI
In short: (§1)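 Human 5-LO expressed in E. coli BL21 (pT3-5LO), affinity-purified and used at once. 0.5 µg enzyme in 1 ml PBS/EDTA with 1 mM ATP preincubated with compound 5–10 min at 4 °C, then warmed 30 s at 37 °C. Reaction started with 2 mM CaCl₂ and AA (routinely 20 µM), with or without 1 µM 13(S)-HpODE. Run 10 min at 37 °C, stopped with ice-cold methanol, products analysed by HPLC. Washout: 10-fold dilution (10 to 1 µM).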

[2] = target: T2, Prostaglandin G/H synthase 1 (Ovis aries) (UniProt P05979); test: Inhibition of ovine COX1 assessed as residual activity at 10 uM after 5 mins
T2 sequence (whole entry): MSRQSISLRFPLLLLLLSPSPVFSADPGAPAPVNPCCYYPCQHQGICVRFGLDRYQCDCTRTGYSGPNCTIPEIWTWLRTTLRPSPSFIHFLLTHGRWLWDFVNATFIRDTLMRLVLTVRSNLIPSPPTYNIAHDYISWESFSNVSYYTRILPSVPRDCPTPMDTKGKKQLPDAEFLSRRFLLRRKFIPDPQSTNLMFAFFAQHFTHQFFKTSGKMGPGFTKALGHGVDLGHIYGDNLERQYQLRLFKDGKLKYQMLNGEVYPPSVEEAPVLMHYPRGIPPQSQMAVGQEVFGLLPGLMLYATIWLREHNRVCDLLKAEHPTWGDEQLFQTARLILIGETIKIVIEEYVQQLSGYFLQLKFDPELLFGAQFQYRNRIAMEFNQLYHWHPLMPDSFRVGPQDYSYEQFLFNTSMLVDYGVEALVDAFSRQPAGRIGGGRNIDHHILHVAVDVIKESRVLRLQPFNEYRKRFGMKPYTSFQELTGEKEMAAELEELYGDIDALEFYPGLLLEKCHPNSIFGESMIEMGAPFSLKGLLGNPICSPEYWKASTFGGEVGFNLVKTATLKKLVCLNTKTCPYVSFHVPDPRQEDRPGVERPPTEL
In short: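 Ovine COX-1 (50 units) or human recombinant COX-2 (20 units) in 1 ml 100 mM Tris pH 8 with 5 mM glutathione, 5 µM haemoglobin and 100 µM EDTA. Preincubated with 10 µM compound 5 min at 4 °C, warmed 60 s at 37 °C. Started with AA (5 µM for COX-1, 2 µM for COX-2), run 5 min at 37 °C. 12-HHT extracted and analysed by HPLC. n = 3.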

A549 = test: Cytotoxicity against human A549 cells assessed as cell viability at 10 uM after 16 hrs by MTT assay; assay type: cell-based; settings: a549, 5 h, in the assay text read “5 hrs” for “16 hrs”
In short: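 A549 cells plated at 4 × 10⁴ cells per well, incubated 16 h at 37 °C, 5% CO₂, then exposed to 10 µM compound or DMSO (≤0.3% final) for 5 h. MTT added for 4 h, formazan solubilized with SDS in 20 mM HCl, absorbance at 595 nm read relative to vehicle-treated cells.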

[3] = target: T1, Polyunsaturated fatty acid 5-lipoxygenase (Homo sapiens); test: Inhibition of human recombinant 5-lipoxygenase expressed in Escherichia coli BL21 assessed as enzyme product formation measured up to 30 uM in presence of 13(S)-HpODE; in short: as §1
[4] = target: T3, Polyunsaturated fatty acid 5-lipoxygenase (Homo sapiens, UniProt P09917); test: Inhibition of 5-lipoxygenase in A23187-stimulated human PMNL assessed as enzyme product formation preincubated 15 mins by RP-HPLC analysis in presence of exogenous arachidonic acid
T3 sequence (P09917 whole entry): T1 sequence (whole entry)
In short: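 Freshly isolated human PMNL (5 × 10⁶/ml PGC buffer: PBS pH 7.4, 1 mg/ml glucose, 1 mM CaCl₂) preincubated with compound 15 min at 37 °C. Stimulated with 2.5 µM A23187 plus exogenous AA for 10 min at 37 °C. Stopped with methanol, PGB₁ added as internal standard, lipoxygenase products analysed by HPLC. Mean of n = 3–5.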

inhibition [1]: Active
Activity [2]: 79.2%
inhibition [3]: Active
IC50 [4]: 900 nM
Structure (SMILES): CCCCC(Sc1ccc(OCCCOc2ccc(-c3ccccc3)cc2)cc1)C(=O)O (stereo not given)
Activity (A549): Non-toxic
